Reference: ChEMBL document CHEMBL3271968, “Novel bis(benzamidino) compounds with an aromatic central link. Inhibitors of thrombin, pancreatic kallikrein, trypsin, and complement” (J Med Chem, 1976)
The source made the active and inactive calls. The rule behind the calls is not given here.

Experiments:
[1] = Inhibition of bovine trypsin using BANA as substrate after 15 to 30 mins; parameters: species or system Bos taurus
Glandular kallikrein [2] = molecular target: T1, Glandular kallikrein (Sus scrofa, UniProt P00752); experiment: Inhibition of porcine pancreatic kallikrein using BANA as substrate after 15 to 180 mins
T1 sequence (P00752 whole entry): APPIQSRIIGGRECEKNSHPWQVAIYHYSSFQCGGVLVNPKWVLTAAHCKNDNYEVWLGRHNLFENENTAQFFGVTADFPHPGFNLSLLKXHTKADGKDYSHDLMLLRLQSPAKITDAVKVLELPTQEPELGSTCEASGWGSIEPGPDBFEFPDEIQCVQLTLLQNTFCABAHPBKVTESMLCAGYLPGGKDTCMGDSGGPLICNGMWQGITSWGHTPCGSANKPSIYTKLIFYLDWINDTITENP
Method in brief: (§1)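 Porcine pancreatic kallikrein (635 Frey units/mg) amidase assay, pH 8.1, 37°, 15-180 min. […] Ki came from Dixon plots at two substrate concentrations. Means ± SD, n = 3.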

Cavia porcellus [3] = species: Cavia porcellus; experiment: Inhibition of guinea pig complement-mediated immune lysis of sheep red blood cells at 10 uM after 12 mins
Method in brief: (§2)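 Inhibitor in Tris/Mg/Ca/NaCl/gelatin buffer was preincubated 15 min at 37° with guinea pig complement (1:100 of 200 CH50/ml). Sheep erythrocytes (10^9/ml) presensitized with rabbit hemolysin (1:800) were added, and tubes incubated 12 min at 37°. Cold citrate-saline stopped lysis. Hemoglobin at 524 nm was converted to % inhibition via a complement standard curve, corrected for inhibitor lysis, in duplicate.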

Prothrombin (Bos taurus) = Prothrombin (Bos taurus) (UniProt P00735); experiment: Inhibition of bovine thrombin-mediated blood clotting formation in presence of human fibrinogen
Prothrombin [4] = molecular target: T2, Prothrombin (Bos taurus, UniProt P00735); experiment: Inhibition of amidase activity of bovine thrombin using BANA as substrate after 15 to 40 mins
Cavia porcellus [5] = species: Cavia porcellus; experiment: Inhibition of guinea pig complement-mediated immune lysis of sheep red blood cells at 30 uM after 12 mins; method in brief: as §2
Cavia porcellus [6] = species: Cavia porcellus; experiment: Inhibition of guinea pig complement-mediated immune lysis of sheep red blood cells at 0.1 mM after 12 mins; method in brief: as §2
Plasma [7] = experiment: Anticoagulant activity in human plasma assessed as partial thromboplastin time at 10 uM (reference value: 59 +/- 2.6 secs); type: functional
Plasma [8] = experiment: Anticoagulant activity in human plasma assessed as partial thromboplastin time at 0.1 mM (reference value: 59 +/- 2.6 secs); type: functional
Plasma [9] = experiment: Anticoagulant activity in human plasma assessed as partial thromboplastin time at 5 uM (reference value: 59 +/- 2.6 secs); type: functional
Prothrombin [10] = molecular target: T2, Prothrombin; experiment: Inhibition of amidase activity of bovine thrombin using BPVANA as substrate after 15 to 40 mins
Glandular kallikrein [11] = molecular target: T1, Glandular kallikrein; experiment: Inhibition of porcine pancreatic kallikrein using BPPANA as substrate after 15 to 180 mins; method in brief: as §1
Rattus norvegicus = experiment: Anticoagulant activity in Wistar rat plasma assessed as activation of partial thromboplastin time at 1.9 mg/kg, iv; type: functional, organism-based; parameters: dose 1.9 mg/kg
Method in brief: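 Female Wistar rats (about 300 g), anesthetized with sodium pentobarbital 25 mg/kg sc, received inhibitor at 1.9 mg/kg iv. Post-injection plasma was separated by centrifugation. 0.1 ml was mixed with Celite suspension, saline and partial thromboplastin, agitated 3 min at 37°, recalcified with 0.02 M CaCl2, and activated PTT clotting time recorded.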

Row | SMILES | Ki [1] [µM] | Ki (Glandular kallikrein [2]) [µM] | inhibition (Cavia porcellus [3]) [%] | IC50 (Prothrombin (Bos taurus)) [µM] | Ki (Prothrombin [4]) [µM] | inhibition (Cavia porcellus [5]) [%] | inhibition (Cavia porcellus [6]) [%] | APTT (Plasma [7]) [s] | APTT (Plasma [8]) [s] | APTT (Plasma [9]) [s] | Ki (Prothrombin [10]) [µM] | Ki (Glandular kallikrein [11]) [µM] | Activity (Rattus norvegicus)
1 | Cl.N=C(N)c1cccc(COc2ccc3cc(OCc4cccc(C(=N)N)c4)ccc3c2)c1 | 3.2 | 5.5 | 11 | 30 | 2.4 | > 50 | > 50 | 72 | 277 | 61 |  |  | 
2 | Cl.N=C(N)c1ccc(OCc2ccc(COc3ccc(C(=N)N)cc3Br)cc2)c(Br)c1 | 1.1 | 0.71 |  |  |  |  |  | 110 | 258 | 96 | 0.16 |  | 
3 | Cl.N=C(N)c1cccc(OCc2cccc(-c3cccc(COc4cccc(C(=N)N)c4)c3)c2)c1 | 4.01 | 1.76 |  | 4 | 1.67 |  |  | 93 |  | 73 |  |  | 
4 | Cl.N=C(N)c1ccc(OCc2ccc(COc3ccc(C(=N)N)cc3)c3ccccc23)cc1 | 1.9 | 2.5 | 2.9 |  | 6.6 | 10.8 |  | 71 | 203 | 64 |  |  | 
5 | N=C(N)c1ccc(COc2ccc3cc(OCc4ccc(C(=N)N)cc4)ccc3c2)cc1 | 3.2 | 9.7 |  |  | 6 |  |  |  |  |  |  |  | 
6 | Cl.N=C(N)c1ccc(OCc2cccc(COc3ccc(C(=N)N)cc3)c2)cc1 | 3.5 | 6.7 | 0 | 25 | 4.8 | 10.3 | 24.9 | 117 |  | 87 |  |  | 
7 | N=C(N)c1ccc(OCCCCCOc2ccc(C(=N)N)cc2I)c(I)c1 |  |  | 26.9 |  |  | > 50 |  |  |  |  |  |  | 
8 | N=C(N)c1ccc(OCc2c(Cl)c(Cl)c(COc3ccc(C(=N)N)cc3)c(Cl)c2Cl)cc1 | 1.2 | 3.4 | 0 |  | 6.7 | > 50 |  |  |  |  |  |  | 
9 | Cl.N=C(N)c1ccc(OCc2cc(COc3ccc(C(=N)N)cc3)c3ccccc3c2)cc1 | 1.8 | 1.04 | 5.6 | 15 | 5.2 | 15.3 | > 50 | 67 | 147 | 62 |  |  | 
10 | Cl.N=C(N)c1ccc(OCc2ccc(COc3ccc(C(=N)N)cc3I)cc2)c(I)c1 | 2.3 |  | 0 | 1 |  | 29.8 |  | 92 |  | 80 | 0.11 | 0.61 | 
11 | Cl.N=C(N)c1cccc(OCc2ccc(COc3cccc(C(=N)N)c3)cc2)c1 | 6.1 | 5.8 | 5.6 | 13 | 5 | 14 | 19.1 | 122 | 391 | 80 |  |  | 
12 | Cl.N=C(N)c1cccc(OCc2cccc(COc3cccc(C(=N)N)c3)c2)c1 | 3.2 | 3.4 | 0 | 6.5 | 4.6 | 13.7 | 34 | 112 | 714 | 92 |  |  | 
13 | Cl.N=C(N)c1ccc(OCc2ccc(COc3ccc(C(=N)N)cc3)cc2)cc1 | 1.3 | 11.4 | 0 | 17 | 3.4 | 0 | 25.9 | 176 | 725 | 147 |  |  | inactive
14 | N=C(N)c1cccc(OCc2ccc3cc(COc4cccc(C(=N)N)c4)ccc3c2)c1 | 5.9 | 5.5 | 36.6 | 72 | 5.1 | 47 |  |  |  |  |  |  | 
15 | Cl.N=C(N)c1ccc(COc2cccc3c(OCc4ccc(C(=N)N)cc4)cccc23)cc1 | 2.8 | 8.6 | 0 |  |  | 0 | 0 | 61 | 141 | 60 |  |  | 
16 | Cl.N=C(N)c1cccc(COc2cccc3c(OCc4cccc(C(=N)N)c4)cccc23)c1 | 0.42 | 2.2 | 0 |  |  | 8.9 | 39 | 75 |  | 65 |  |  | 
17 | CC[n+]1c(-c2ccccc2)c2cc(NN=Nc3cccc(C(=N)N)c3)ccc2c2ccc(NN=Nc3cccc(C(=N)N)c3)cc21 |  |  | 50 |  |  | > 50 | > 50 |  |  |  |  |  | 
18 | Cl.N=C(N)c1ccc(COc2ccc3ccc(OCc4ccc(C(=N)N)cc4)cc3c2)cc1 | 1.8 | 2.8 | 12.8 | 20 | 4.9 | 37.4 | > 50 | 66 |  | 63 |  |  | 
19 | Cl.N=C(N)c1ccc(OCc2cccc(COc3ccc(C(=N)N)cc3I)c2)c(I)c1 | 0.67 |  | 0 |  | 1.2 | 32.6 | > 50 | 70 | 369 | 64 |  | 0.031 | 
20 | N=C(N)c1ccc(OCCCCCOc2ccc(C(=N)N)cc2Br)c(Br)c1 |  |  | 20.8 |  |  | 28.5 | > 50 |  |  |  |  |  | 
21 | N=C(N)c1ccc(OCCCOc2ccc(C(=N)N)cc2Br)c(Br)c1 |  |  | 6.3 |  |  | 26.9 | 19.1 |  |  |  |  |  | 
22 | Cl.N=C(N)c1ccc(OCc2c(Cl)c(Cl)c(Cl)c(COc3ccc(C(=N)N)cc3)c2Cl)cc1 | 1.3 | 5.2 | 5.9 | 8 | 1.5 | > 50 | > 50 | 76 |  | 62 |  |  | 
23 | Cl.N=C(N)c1ccc(OCc2cccc(-c3cccc(COc4ccc(C(=N)N)cc4)c3)c2)cc1 | 1.4 | 1.6 |  | 0.73 |  |  |  | 83 | 412 | 72 | 0.57 |  | 
24 | Cl.N=C(N)c1ccc(OCc2cccc(-c3cccc(COc4ccc(C(=N)N)cc4Br)c3)c2)c(Br)c1 | 0.25 | 2.2 |  | 10 |  |  |  |  |  | 62 | 0.27 |  | 
